{"source": "ChEMBL document CHEMBL1126854", "about": "“A series of penicillin derived C2-symmetric inhibitors of HIV-1 proteinase: synthesis, mode of interaction, and structure-activity relationships” (J Med Chem, 1993)", "key": {"[1]": {"assay": "Volume of distribution in Beagles dog at a dose of 1 mg/kg given intravenously", "assay_type": "ADME, organism-based, Canis lupus familiaris", "design": "dose 1 mg/kg, route intravenous", "conditions": "beagle, in vivo, iv, read-out: Distribution", "procedure,_shortened": "(§1)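 Single intravenous dose in a vehicle of ethanol (10–20%), polyethyleneglycol (10%) and saline. Doses were 5 mg/kg for CD rats (n = 2 per time point), 1 mg/kg for beagles (n = 2) and 5 mg/kg for cynomolgus monkeys (n = 2). Plasma t1/2, plasma clearance and steady-state volume of distribution were derived.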"}, "[2]": {"assay": "Volume of distribution in Cynomolgus monkey at a dose of 5 mg/kg given intravenously", "assay_type": "ADME, organism-based, Macaca fascicularis", "design": "dose 5 mg/kg, route intravenous", "conditions": "in vivo, iv, read-out: Distribution", "procedure,_shortened": "as §1"}, "[3]": {"assay": "Plasma clearance in Beagles dog at a dose of 1 mg/kg given intravenously", "assay_type": "ADME, organism-based, Canis lupus familiaris", "design": "dose 1 mg/kg, route intravenous", "conditions": "beagle, iv", "procedure,_shortened": "as §1"}, "[4]": {"assay": "Plasma clearance in CD rat at a dose of 5 mg/kg given intravenously", "assay_type": "ADME, organism-based", "design": "dose 5 mg/kg, route intravenous", "conditions": "iv", "procedure,_shortened": "as §1"}, "[5]": {"assay": "Plasma clearance in Cynomolgus monkey at a dose of 5 mg/kg given intravenously", "assay_type": "ADME, organism-based, Macaca fascicularis", "design": "dose 5 mg/kg, route intravenous", "conditions": "iv", "procedure,_shortened": "as §1"}, "[6]": {"assay": "Half-life in Beagles dog at a dose of 1 mg/kg given intravenously", "assay_type": "ADME, organism-based, Canis lupus familiaris", "design": "dose 1 mg/kg, route intravenous", "conditions": "beagle, in vivo, iv", "procedure,_shortened": "as §1"}, "[7]": {"assay": "Half-life in CD rat at a dose of 5 mg/kg given intravenously", "assay_type": "ADME, organism-based", "design": "dose 5 mg/kg, route intravenous", "conditions": "in vivo, iv", "procedure,_shortened": "as §1"}, "[8]": {"assay": "Half-life in Cynomolgus monkey at a dose of 5 mg/kg given intravenously", "assay_type": "ADME, organism-based, Macaca fascicularis", "design": "dose 5 mg/kg, route intravenous", "conditions": "in vivo, iv", "procedure,_shortened": "as §1"}, "[9]": {"tested_on": "Human immunodeficiency virus 1", "assay": "Inhibitory effects on HIV-1 induced syncytium formation in C8166 cells", "assay_type": "functional, organism-based", "conditions": "Human immunodeficiency virus 1, C8166", "procedure,_shortened": "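C8166 cells were infected with HIV-1 RF at moi 1×10^-3 and plated at 10^5 cells/well. Compound in Me2SO was serially diluted in RPMI 1640 from 50 to 0.05 μg/mL. Cells were kept 3–4 days at 37 °C, 5% CO2, and checked daily for syncytia. Syncytia were scored against untreated infected controls, and EC50 was calculated as 50% reduction of cytopathic effect.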"}, "MT4": {"tested_on": "MT4", "assay": "Inhibition of cytopathic effect of HIV-1 strain RF in MT-4 cell culture", "assay_type": "functional, cell-based", "conditions": "Homo sapiens", "procedure,_shortened": "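MT-4 cells at 10^6 cells/mL in RPMI 1640 were infected with HIV-1 RF at moi 2×10^-3 (5×10^4 cells/well). Compound in Me2SO was diluted in 10-fold steps from 100 to 0.01 μg/mL. Cells were kept 7 days at 37 °C, 5% CO2, then given MTT for 60 min. Acidified 2-propanol was added and A540 read. EC50 for 50% inhibition of formazan conversion is the mean of duplicates; toxicity was assayed at the same concentrations.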"}, "[10]": {"assay": "Volume of distribution in CD rat at a dose of 5 mg/kg given intravenously", "assay_type": "ADME, organism-based", "design": "dose 5 mg/kg, route intravenous", "conditions": "in vivo, iv, read-out: Distribution", "procedure,_shortened": "as §1"}, "[11]": {"target": "Human immunodeficiency virus type 1 protease (Human immunodeficiency virus 1, UniProt Q72874)", "assay": "Inhibitory activity against HIV-1 Protease", "procedure,_shortened": "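Buffer: 20 mM MES pH 6.0, 2 M NaCl, 5 mM DTT, 2 mM EDTA. Compounds in 25% Me2SO over a concentration range. Incubated 60 min at 37 °C with shaking, then filtered; released radioactivity counted by scintillation. IC50 from duplicate means, standardized to a reference-compound control.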"}}, "data": [{"compound": "CCNC(=O)[C@@H](NC(=O)Cc1ccccc1)[C@@H]1N[C@@H](C(=O)NCCNC(=O)[C@@H]2N[C@@H]([C@H](NC(=O)Cc3ccccc3)C(=O)NCC)SC2(C)C)C(C)(C)S1", "values": [{"measurement": "Vd", "setting": "[1]", "result": 50, "unit": "L"}, {"measurement": "Vd", "setting": "[2]", "result": 17, "unit": "L"}, {"measurement": "clearance", "setting": "[3]", "result": 300, "unit": "mL/min"}, {"measurement": "clearance", "setting": "[4]", "result": 12, "unit": "mL/min"}, {"measurement": "clearance", "setting": "[5]", "result": 200, "unit": "mL/min"}, {"measurement": "half-life", "setting": "[6]", "result": 4, "unit": "h"}, {"measurement": "half-life", "setting": "[7]", "result": 5, "unit": "h"}, {"measurement": "half-life", "setting": "[8]", "result": 1.2, "unit": "h"}, {"measurement": "EC50", "setting": "[9]", "result": 1.1, "unit": "µM"}, {"measurement": "EC50", "setting": "MT4", "result": 5.4, "unit": "µM"}, {"measurement": "Vd", "setting": "[10]", "result": 2.8, "unit": "L"}]}, {"compound": "CC1(C)S[C@H]([C@H](NC(=O)Cc2ccccc2)C(=O)N2CCCCC2)N[C@H]1C(=O)NCCNC(=O)[C@@H]1N[C@@H]([C@H](NC(=O)Cc2ccccc2)C(=O)N2CCCCC2)SC1(C)C", "values": [{"measurement": "EC50", "setting": "[9]", "result": 0.23, "unit": "µM"}, {"measurement": "EC50", "setting": "MT4", "result": 1.8, "unit": "µM"}, {"measurement": "IC50", "setting": "[11]", "result": 0.0069, "unit": "µM"}]}, {"compound": "CCNC(=O)[C@@H](NS(=O)(=O)Cc1ccccc1)[C@@H]1N[C@@H](C(=O)NCCNC(=O)[C@@H]2N[C@@H]([C@H](NS(=O)(=O)Cc3ccccc3)C(=O)NCC)SC2(C)C)C(C)(C)S1", "values": [{"measurement": "EC50", "setting": "[9]", "result": 13, "unit": "µM"}, {"measurement": "EC50", "setting": "MT4", "result": 32, "unit": "µM"}, {"measurement": "IC50", "setting": "[11]", "result": 0.058, "unit": "µM"}]}, {"compound": "CCNC(=O)[C@@H](NC(=O)c1ccccc1-c1ccccc1)[C@@H]1N[C@@H](C(=O)NCCNC(=O)[C@@H]2N[C@@H]([C@H](NC(=O)c3ccccc3-c3ccccc3)C(=O)NCC)SC2(C)C)C(C)(C)S1", "values": [{"measurement": "EC50", "setting": "[9]", "result": 0.17, "unit": "µM"}, {"measurement": "EC50", "setting": "MT4", "result": 0.03, "unit": "µM"}, {"measurement": "IC50", "setting": "[11]", "result": 0.0099, "unit": "µM"}]}, {"compound": "CN(C)c1ccc(CNC(=O)[C@@H](NC(=O)Cc2ccccc2)[C@@H]2N[C@@H](C(=O)NCCNC(=O)[C@@H]3N[C@@H]([C@H](NC(=O)Cc4ccccc4)C(=O)NCc4ccc(N(C)C)cc4)SC3(C)C)C(C)(C)S2)cc1", "values": [{"measurement": "EC50", "setting": "[9]", "result": 0.02, "unit": "µM"}, {"measurement": "EC50", "setting": "MT4", "result": "< 0.01", "unit": "µM"}, {"measurement": "IC50", "setting": "[11]", "result": 0.047, "unit": "µM"}]}, {"compound": "CC1(C)S[C@H]([C@H](NC(=O)Cc2ccccn2)C(=O)NCc2ccc(Cl)cc2Cl)N[C@H]1C(=O)NCCNC(=O)[C@@H]1N[C@@H]([C@H](NC(=O)Cc2ccccn2)C(=O)NCc2ccc(Cl)cc2Cl)SC1(C)C", "values": [{"measurement": "EC50", "setting": "[9]", "result": 0.24, "unit": "µM"}, {"measurement": "EC50", "setting": "MT4", "result": 0.53, "unit": "µM"}, {"measurement": "IC50", "setting": "[11]", "result": 0.014, "unit": "µM"}]}, {"compound": "CC1(C)S[C@H]([C@H](NC(=O)Cc2ccccc2)C(=O)NCC2CCCCC2)N[C@H]1C(=O)NCCNC(=O)[C@@H]1N[C@@H]([C@H](NC(=O)Cc2ccccc2)C(=O)NCC2CCCCC2)SC1(C)C", "values": [{"measurement": "EC50", "setting": "[9]", "result": 0.06, "unit": "µM"}, {"measurement": "EC50", "setting": "MT4", "result": 8.2, "unit": "µM"}, {"measurement": "IC50", "setting": "[11]", "result": 0.04, "unit": "µM"}]}, {"compound": "CN(C)c1ccc(CNC(=O)[C@@H](NC(=O)c2ccccc2-c2ccccc2)[C@@H]2N[C@@H](C(=O)NCCNC(=O)[C@@H]3N[C@@H]([C@H](NC(=O)c4ccccc4-c4ccccc4)C(=O)NCc4ccc(N(C)C)cc4)SC3(C)C)C(C)(C)S2)cc1", "values": [{"measurement": "EC50", "setting": "[9]", "result": 0.03, "unit": "µM"}, {"measurement": "EC50", "setting": "MT4", "result": "< 0.01", "unit": "µM"}, {"measurement": "IC50", "setting": "[11]", "result": 0.00023, "unit": "µM"}]}]}
